Arr AP2 block – blocks beta-arrestin peptide binding to AP2 adaptin; FITC-arrestin peptide / GST-AP2 beads, flow cytometry; AP2 beta2 appendage carries R879A mutation; inhibition, % at 10 µM; actives 0.31% (n = 340,000);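 active means inhibition above a set limit, near 3 SD of compounds lacking own fluorescence, cut at about 54% in these data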
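Material – AP2 appendage R879A on GSH beads · Buffer or medium – PBS with 0.05% Tween 20 and 0.1% BSA · Probe or stimulus – fluorescein-tagged arrestin peptide at 50 nM final · Incubation – compound with beads 12 min RT, then probe 1 h RT · Detection – high-throughput flow cytometry of beads, ex 488, em 535 nm · Evaluation – percent response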
Exocytosis inh – lytic granule exocytosis inhibition. TALL-104 LAMP-1 surface exposure, flow cytometry; cells stimulated with thapsigargin and PMA. actives 0.66% (n = 360,000). inhibition, % at 10 µM;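 active means inhibition above about 55%, limit read from the data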
ABCB6 inh 2 – human ABCB6 transporter inhibition. Q9NP58. K562-ABCB6 porphyrin accumulation, flow cytometry, 1 h; stronger effect = lower value. actives 0.19% (n = 360,000). fluorescence ratio to DMSO, % at 10 µM. AID 602162;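 active means fluorescence ratio to DMSO below 75%, the collection mean minus 3 SD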;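 further: signal is porphyrin accumulated inside mitochondria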
Target sequence (Q9NP58 whole entry, looked up): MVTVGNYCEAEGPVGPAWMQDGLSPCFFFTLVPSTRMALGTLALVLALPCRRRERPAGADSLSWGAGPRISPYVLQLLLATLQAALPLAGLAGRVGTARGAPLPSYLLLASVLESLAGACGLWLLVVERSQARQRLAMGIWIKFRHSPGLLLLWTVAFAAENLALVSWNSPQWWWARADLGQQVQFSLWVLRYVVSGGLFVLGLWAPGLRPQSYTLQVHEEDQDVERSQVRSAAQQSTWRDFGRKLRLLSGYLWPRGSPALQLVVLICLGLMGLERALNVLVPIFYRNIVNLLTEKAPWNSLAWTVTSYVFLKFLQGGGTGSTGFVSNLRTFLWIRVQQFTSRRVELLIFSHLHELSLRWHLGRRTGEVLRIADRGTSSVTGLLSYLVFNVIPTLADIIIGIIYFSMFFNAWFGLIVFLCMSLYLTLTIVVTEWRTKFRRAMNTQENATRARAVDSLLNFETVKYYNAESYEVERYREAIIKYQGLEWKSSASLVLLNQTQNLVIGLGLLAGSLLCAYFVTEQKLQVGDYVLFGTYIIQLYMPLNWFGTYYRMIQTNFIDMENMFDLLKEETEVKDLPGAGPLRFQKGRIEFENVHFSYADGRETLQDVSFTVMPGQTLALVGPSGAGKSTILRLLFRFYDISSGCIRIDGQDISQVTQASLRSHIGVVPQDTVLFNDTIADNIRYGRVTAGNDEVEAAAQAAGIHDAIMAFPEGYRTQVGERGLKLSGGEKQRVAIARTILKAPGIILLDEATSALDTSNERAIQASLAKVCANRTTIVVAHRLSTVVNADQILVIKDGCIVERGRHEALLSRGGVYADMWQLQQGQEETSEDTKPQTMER
ATG4B inhibitor – ATG4B (human) cysteine protease inhibition. Q9Y4P1. ATG4B cleavage of LC3-PLA2, NBD-HPC fluorescence, 1 h. inhibition, % at 8.33 µM. actives 0.51% (n = 340,000). AID 504462; in the data active means inhibition above about 40%
Myeloid diff MLP – myeloid differentiation induction | ER-HoxA9 myeloid progenitors, lysozyme-GFP differentiation, flow cytometry | calls only at 10 µM | actives 1% (n = 360,000);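 active means normalized GFP-positive differentiation at or above the plate's own cutoff, the solvent-only control mean plus 3 SD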;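 further: cells exposed to compound for four days before flow analysis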
NRP1-CendR mod – NRP-1/CendR interaction modulation. O14786. FAM-RPARPAR peptide binding to NRP-1, fluorescence polarization. inhibition, % at 25 µM. actives 0.85% (n = 360,000);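 active means inhibition or corrected inhibition above about 18%, plus a signal ratio from 0.5 to 1.5, limit read from the data, passing the limit was not always enough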
Each line names hits and unclear results; the compound was inactive in the other large screens. The list is not random: actives were taken first. Their share in the collection is about 3.3%.

CCOC(=O)C(=O)NC1CCSC1=O (stereo not drawn)	none
CN1/C(=C\C=C2C(=O)NC(=O)NC2=O)C(C)(C)c2ccccc21	Myeloid diff MLP active
Nc1ncnc2c1ncn2[C@@H]1O[C@H](C(=O)NCCc2ccc(F)cc2)[C@@H](O)[C@H]1O	none (no result: Arr AP2 block, ATG4B inhibitor)
CC1=Nc2ccccc2/C1=C/c1c(O)[nH]c(=O)[nH]c1=O	none
COc1ccc(-[n+]2c(-c3ccccc3)cc(-c3ccc(C)cc3)cc2-c2ccccc2)cc1	Exocytosis inh 74 (no result: Myeloid diff MLP)
CN1CCCC1CCOC(C)(c1ccccc1)c1ccc(Cl)cc1 (stereo not drawn)	none
COC(=O)C1=C(c2cccc(OC)c2OC)C[C@@H]2CC[C@H]1N2C(=O)NCc1ccc(F)cc1	NRP1-CendR mod 27
Cc1cc(N(CCCl)CCCl)ccc1C=NNC(=O)Cc1cc(=O)oc2cc(O)ccc12	Myeloid diff MLP active
Cc1nc(N2CCN(Cc3ccc4c(c3)OCO4)CC2)[nH]c(=O)c1C	none
O=C1NC(=O)N(Cc2ccc(F)cc2)C(=O)/C1=C/c1cccs1	Exocytosis inh 56
COc1cccc2c1O[C@H]1C(=O)CC[C@H]3CN(C)CCC231 (stereo partly drawn)	none
COC(=O)C1=C(c2ccccc2OCc2ccccc2)C[C@@H]2CC[C@H]1N2C(=O)NCc1ccc(F)cc1	NRP1-CendR mod 22
CN1CCN(c2nc(N)c(Br)c(Cl)n2)CC1	Myeloid diff MLP active
Cc1ccc(/C=C2/C(=O)NC(=O)N(CCc3ccc(F)cc3)C2=O)s1	none
CC(=O)c1ccc(OCC(=O)N2CCCC(N3CCN(c4ccccc4C)CC3)C2)cc1 (stereo not drawn)	none
Cc1ccc(-[n+]2c(Cc3nn(-c4ccccc4)c(C)[n+]3-c3ccc(C)cc3)nn(-c3ccccc3)c2C)cc1	NRP1-CendR mod 27 (no result: Arr AP2 block, ATG4B inhibitor)
C#C[C@]1(O)CC[C@H]2[C@@H]3CCC4=Cc5nc6nc7ccccc7n6cc5C[C@]4(C)[C@H]3CC[C@@]21C	Myeloid diff MLP active
CC(=O)Nc1ccc(OCCF)cc1	NRP1-CendR mod 26
CCN(CC)c1ccc(CN2CC=C(c3ccc(F)cc3)CC2)cc1	NRP1-CendR mod 20
CN1/C(=C\C=Nc2ccccc2)C(C)(C)c2ccccc21	none
O=C1NC(=O)N(CCc2ccc(F)cc2)C(=O)/C1=C\C=C\c1ccccc1	Exocytosis inh 66 (no result: Myeloid diff MLP)
COc1ccccc1N1CCN(Cc2cccc(Br)c2)CC1	none
Cc1ccc(-c2cc(-c3ccccc3)cc(-c3ccccc3)[n+]2-c2ccc(C(=O)O)cc2)cc1	none
COC(=O)C1=C(c2ccc(OC(F)(F)F)cc2)C[C@@H]2CC[C@H]1N2C(=O)NCCOc1ccccc1	none
COc1ccc(CN2CCN(Cc3ccccc3F)CC2)cc1	none
Cc1cccc(C)c1-n1nnnc1C(C1CC1)N1CCC(n2c(=O)[nH]c3ccccc32)CC1 (stereo not drawn)	none (no result: Arr AP2 block, ATG4B inhibitor)
COCCNC(=O)CN1C(=O)C(C)N=C(c2ccccc2)c2cc(Cl)ccc21 (stereo not drawn)	none
Clc1ccc(-c2nc3ccc(Cl)cn3c2CN2CCCCC2)cc1	none
COC(=O)C1=C(c2ccc(F)cc2F)C[C@@H]2CC[C@H]1N2C(=O)NCCOc1ccccc1Cl	none
COC(=O)C1=C(c2cccc(OCc3ccccc3)c2)C[C@@H]2CC[C@H]1N2C(=O)NCc1ccc(OC)cc1	Myeloid diff MLP active
CC1([N+](=O)[O-])COP(=O)(NC2CC2)OC1 (stereo not drawn)	none
CCOc1ccc(NC(=O)c2c(O)[nH]c(=O)[nH]c2=O)cc1	none
CCCNC(=O)N1[C@H]2CC[C@@H]1C(C(=O)OC)=C(c1ccc(OC(F)(F)F)cc1)C2	NRP1-CendR mod 29
Cc1ccc(/C=C2\C(=O)NC(=O)N(CCc3ccc(F)cc3)C2=O)s1	Exocytosis inh 92
Clc1ccc(-c2nc3ccc(Cl)cn3c2CN2CCOCC2)cc1	NRP1-CendR mod 50
Clc1ccccc1CNC1CN2CCC1CC2 (stereo not drawn)	NRP1-CendR mod 26
O=c1[nH]c(O)c(/C=C2/C=CC(c3cc(Cl)ccc3Cl)=N2)c(=O)[nH]1	Exocytosis inh 92, Myeloid diff MLP active
